These results are taken from paper PMC3057960 (Cancer research, 2010).

Peptide text beside a SMILES is read from it.

A short description of series [1]: Repeated imaging in immunocompetent mice, immune response. The series is classed as in vivo, mouse. The following applies: up to 6 imaging sessions over 8 months, data not shown.
Series [2] is described as follows: Ex vivo biodistribution in healthy mice. The note with it: mouse, iv, total radioactivity. Put shortly: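 Healthy mice (N=5) were anaesthetised and given 66.3-70.6 μCi (2.45-2.61 MBq) of radiolabelled test compound in 150 μl PBS by tail vein, then euthanised 1 hour post-injection. Organs were removed, weighed and gamma counted, giving %ID/g or %ID/cm3. Soft-tissue density was taken as 1 g/cm3. Lung density was lung weight divided by CT volume from pre-injection CT. Mean ± standard error mean.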

Series [3] is described as follows: Stability in mouse serum by radio HPLC. The class given is in vitro ADME. The following applies: tracer in PBS with equal volume of mouse serum, 37°C, 4 hours. Put shortly:
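Radiotracer in PBS was mixed with an equal volume of mouse serum and incubated at 37°C. Samples taken at 1 and 4 hours were quenched with one volume of solvent A (99.9% H2O, 0.1% TFA) plus one volume of DMF, centrifuged, passed through a 0.2 micron spin filter and analysed by radio HPLC.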

Series [4] is described as follows: In vivo stability: urine metabolite analysis by radio HPLC. The note with it: mouse urine collected 1 hour post-injection, 3 mice. Put shortly: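 Urine was collected 1 hour after tail-vein injection of radiolabelled test compound (66.3-70.6 μCi in 150 μl PBS) from 3 of the healthy biodistribution mice. Samples were diluted to 1 mL with solvent A (99.9% H2O, 0.1% TFA) and analysed by radio HPLC.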

For the molecule `CC(C)C[C@@H]1NC(=O)[C@@H]2CSSC[C@@H](C(=O)NCC(N)=O)NC(=O)[C@H](Cc3ccccc3)NC(=O)CNC(=O)[C@H](CC(N)=O)NC(=O)[C@@H]3CCCN3C(=O)CNC(=O)[C@@H]3CSSC[C@H](NC(=O)[C@H]([C@@H](C)O)NC(=O)[C@H](CC(C)C)NC(=O)[C@@H]4CCCN4C(=O)[C@@H]4CCCN4C(=O)[C@H](CC(N)=O)NC(=O)[C@H](CC(=O)O)NC(=O)CNC(=O)[C@H](CCCNC(=N)N)NC(=O)[C@@H]4CCCN4C(=O)[C@H](CCCNC(=N)N)NC(=O)[C@@H]4CCCN4C(=O)[C@@H](NC(=O)CNC(=O)CN4CCN(CC(=O)O)CCN(CC(=O)O)CCN(CC(=O)O)CC4)CSSC[C@H](NC(=O)CNC(=O)[C@H](C)NC1=O)C(=O)N[C@@H](C(C)C)C(=O)N3)C(=O)N[C@@H](CO)C(=O)N[C@@H](CCC(N)=O)C(=O)N[C@@H](CC(=O)O)C(=O)N[C@@H](CO)C(=O)N[C@@H](CC(=O)O)C(=O)N2` [^64Cu-DOTA-knottin 2.5F, metal not drawn] (HELM PEPTIDE1{[O=C(O)CN1CCN(CC(=O)O)CCN(CC(=O)[*:2])CCN(CC(=O)O)CC1].G.C.P.R.P.R.G.D.N.P.P.L.T.C.S.Q.D.S.D.C.L.A.G.C.V.C.G.P.N.G.F.C.G.[am]}$PEPTIDE1,PEPTIDE1,3:R3-25:R3|PEPTIDE1,PEPTIDE1,15:R3-27:R3|PEPTIDE1,PEPTIDE1,21:R3-33:R3$$$V2.0; N-terminus and C-terminus assumed), the “Acute immune response on repeated imaging” value in series [1] was “without the observation of an acute immune response”. Also, the tissue uptake per volume at 1 h was 11.4 ± 1.45 %ID/mL in series [2] (kidneys) and 1.28 to 2.53 %ID/mL in series [2] (stomach, intestine, spleen, liver). In series [3], the Serum stability result is “highly stable”. Besides, in series [4], the “Stability in vivo, excretion in urine” value is “mainly excreted intact”.
